For series [1], the species on record is Cavia porcellus. The series is described as follows: In vitro functional studies in guinea pig ileum.
For series [2], the species on record is Cavia porcellus. Nature of the series: In vitro functional studies in guinea pig left atrium. As to conditions: Cardiac atrium.
Series [3] has as its target T1, Muscarinic acetylcholine receptor M1 (Rattus norvegicus, UniProt P08482).
T1 sequence (P08482 whole entry): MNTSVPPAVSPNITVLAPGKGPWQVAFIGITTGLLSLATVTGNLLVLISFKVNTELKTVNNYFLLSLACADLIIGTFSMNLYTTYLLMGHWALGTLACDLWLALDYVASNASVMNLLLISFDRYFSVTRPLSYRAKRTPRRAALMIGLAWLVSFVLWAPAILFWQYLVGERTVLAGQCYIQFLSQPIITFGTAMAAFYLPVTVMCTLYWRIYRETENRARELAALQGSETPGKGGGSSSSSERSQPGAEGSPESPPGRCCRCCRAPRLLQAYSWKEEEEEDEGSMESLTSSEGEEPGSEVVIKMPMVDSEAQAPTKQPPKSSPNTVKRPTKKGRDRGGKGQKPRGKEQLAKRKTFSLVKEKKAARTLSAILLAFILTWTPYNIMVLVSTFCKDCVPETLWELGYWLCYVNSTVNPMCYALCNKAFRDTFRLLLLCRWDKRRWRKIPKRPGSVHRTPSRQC
The series is described as follows: In vitro receptor binding against Muscarinic acetylcholine receptor M1 in rat cerebral cortex was determined using [3H]pirenzepine. The format is tissue-based. In outline:
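Rat cortex, heart or submandibular gland homogenates in Na+-Mg2+-HEPES pH 7.4, incubated 45 min at 30 °C with radioligand plus varying cold ligand. Separated by centrifugation, pellets washed and counted, in triplicate. KD from IC50 by nonlinear regression with Cheng–Prusoff correction; Hill slopes by linear regression.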

For series [4], the system named is Rattus norvegicus. Nature of the series: […] activity against carbachol-induced colonic spasms in rat (iv). The format is functional. In outline: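 Compounds given iv 2 min before each spasmogen dose. Percent inhibition of pretreatment contractions; ED50 with 95% confidence limits from linear regression of log dose-response curves.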
Series [5] concerns Rattus norvegicus. The series is described as follows: In vivo activity against oxotremorine induced tremors in rat (iv).
In series [6] the test system is Rattus norvegicus. The series is described as follows: In vivo activity against oxotremorine induced salivation in rat (iv).
For series [7], the target named is T2, Muscarinic acetylcholine receptor M2 (Rattus norvegicus, UniProt P10980).
T2 sequence (P10980 whole entry): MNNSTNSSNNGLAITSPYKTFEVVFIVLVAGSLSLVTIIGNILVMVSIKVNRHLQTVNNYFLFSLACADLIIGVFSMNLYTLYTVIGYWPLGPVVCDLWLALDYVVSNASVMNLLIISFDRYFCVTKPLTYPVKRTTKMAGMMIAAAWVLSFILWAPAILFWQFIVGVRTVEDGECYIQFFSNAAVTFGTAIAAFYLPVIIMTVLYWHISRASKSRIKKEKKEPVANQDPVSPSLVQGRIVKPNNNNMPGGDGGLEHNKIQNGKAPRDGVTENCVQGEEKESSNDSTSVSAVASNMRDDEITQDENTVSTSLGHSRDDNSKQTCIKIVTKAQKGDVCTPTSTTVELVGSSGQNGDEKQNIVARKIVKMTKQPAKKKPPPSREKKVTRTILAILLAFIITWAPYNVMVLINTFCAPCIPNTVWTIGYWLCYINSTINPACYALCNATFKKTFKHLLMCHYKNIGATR
Nature of the series: In vitro receptor binding against Muscarinic acetylcholine receptor M2 in rat heart was determined using [3H]NMS.

Series [8] deals with Muscarinic acetylcholine receptor M3 (Rattus norvegicus, UniProt P08483). Nature of the series: In vitro receptor binding against Muscarinic acetylcholine receptor M3 in rat submandibular gland was determined using [3H]NMS.
Chain of Muscarinic acetylcholine receptor M3 (P08483 whole entry): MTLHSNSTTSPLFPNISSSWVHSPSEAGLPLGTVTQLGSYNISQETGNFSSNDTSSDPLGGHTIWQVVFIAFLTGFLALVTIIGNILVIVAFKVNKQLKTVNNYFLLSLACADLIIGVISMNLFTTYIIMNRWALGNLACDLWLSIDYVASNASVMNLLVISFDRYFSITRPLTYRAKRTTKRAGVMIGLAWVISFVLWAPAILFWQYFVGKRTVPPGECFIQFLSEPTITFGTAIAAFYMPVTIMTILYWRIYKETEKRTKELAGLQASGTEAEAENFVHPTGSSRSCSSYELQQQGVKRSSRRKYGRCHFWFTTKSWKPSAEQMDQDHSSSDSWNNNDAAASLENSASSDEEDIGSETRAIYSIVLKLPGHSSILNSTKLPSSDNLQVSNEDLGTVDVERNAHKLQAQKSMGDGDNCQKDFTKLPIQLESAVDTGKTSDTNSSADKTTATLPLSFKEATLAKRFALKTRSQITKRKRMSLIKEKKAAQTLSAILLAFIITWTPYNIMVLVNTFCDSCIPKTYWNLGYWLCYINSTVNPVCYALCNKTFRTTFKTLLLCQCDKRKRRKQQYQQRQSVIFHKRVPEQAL
The nature of series [9]: pKa value was determined. The format is physicochemical. An outline of the steps: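 Macroscopic pKa measured by potentiometric titration in water containing a few milliliters of methanol, with a glass electrode.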

Turning to `CCCC[N+]1(C)C2CC(OC(=O)C(CO)c3ccccc3)CC1C1OC12.[Br-]` (centres undefined), the Kb in the series filed under Cavia porcellus [1] was determined as 56.3 nM; in the series filed under Cavia porcellus [2], 58.4 nM. The Kd in series [3] is 300 nM; in series [7], 220 nM; in series [8] it was 220 nM. In addition, the ED50 with Rattus norvegicus [4] is 52.9 µg/kg; in the series with Rattus norvegicus [5] it was more than 3000 µg/kg; in the series on Rattus norvegicus [6] it was 385 µg/kg.
Turning to `C[N+]1(C)C2CC(OC(=O)C(CO)c3ccccc3)CC1C1OC12` (centres undefined), the Kb in the series listed under Cavia porcellus [1] is 0.17 nM; in the series listed under Cavia porcellus [2], 0.38 nM.
On to `O=C(O[C@@H]1C[C@@H]2N[C@H](C1)[C@@H]1O[C@@H]12)[C@H](CO)c1ccccc1`, for which the pKa in series [9] came to 7.09.
With `CC(=N)N1C2CC(OC(=O)C(CO)c3ccccc3)CC1C1OC12.Cl` (centres undefined), the pKa in series [9] is 10.7. In addition, the Kb in the series filed under Cavia porcellus [1] was found to be 1.55 nM; in the series filed under Cavia porcellus [2] it was 5.02 nM. In addition, the equilibrium dissociation constant (Kd) in [3] worked out at 3.4 nM; in series [7] it was 6.7 nM; in [8] it was 3.5 nM. Also, the ED50 with Rattus norvegicus [4] is 3.9 µg/kg; in the series on Rattus norvegicus [5] it was 1700 µg/kg; with Rattus norvegicus [6], 4.1 µg/kg.
`Cl.N=CN1C2CC(OC(=O)C(CO)c3ccccc3)CC1C1OC12` (centres undefined) yielded a pKa in series [9] of 9.78. Further, the Kb in the series listed under Cavia porcellus [1] was 1.68 nM; in the series listed under Cavia porcellus [2], 6.55 nM. For the same molecule, the Kd is 3.6 nM in [3], 10 nM in [7] and 5 nM in series [8]. Besides, the ED50 in the series with Rattus norvegicus [4] is 6.1 µg/kg; in the series on Rattus norvegicus [5] it was 1300 µg/kg; in the series with Rattus norvegicus [6], 2.45 µg/kg.
`Cl.N=CN1C2CCC1CC(OC(=O)C(CO)c1ccccc1)C2` (centres undefined) displayed a pKa in series [9] of 10.3. Besides, the Kb in the series filed under Cavia porcellus [1] came to 0.72 nM; in the series filed under Cavia porcellus [2], 1.59 nM. The Kd is 1.1 nM in series [3], 1.6 nM in series [7] and 1.4 nM in [8]. In addition, the values for the ED50 with Rattus norvegicus [4], in the series on Rattus norvegicus [5] and in the series with Rattus norvegicus [6] were 3.5 µg/kg, more than 10000 µg/kg and 3.9 µg/kg, respectively.
Regarding `Cl.N=C(N)N1C2CC(OC(=O)C(CO)c3ccccc3)CC1C1OC12` (centres undefined), the pKa in series [9] was 10.8. The Kb in the series filed under Cavia porcellus [1] was found to be 5.18 nM; in the series filed under Cavia porcellus [2] it was 16.4 nM. Besides, the Kd was 7.5 nM in series [3], 23 nM in series [7] and 4.5 nM in series [8]. Besides, the ED50 in the series on Rattus norvegicus [4] is 18.6 µg/kg; in the series with Rattus norvegicus [5], more than 3000 µg/kg; in the series on Rattus norvegicus [6] it was 18.8 µg/kg.
In [9], `CC(=N)N1C2CCC1CC(OC(=O)C(CO)c1ccccc1)C2.Cl` (centres undefined) came in with a pKa of 10.9. Moreover, the Kb in the series filed under Cavia porcellus [1] stood at 1.61 nM; in the series filed under Cavia porcellus [2], 3.17 nM. Moreover, the Kd is 2 nM in [3], 10 nM in series [7] and 3.1 nM in [8]. Also, the ED50 was 3.3 µg/kg in the series on Rattus norvegicus [4], more than 10000 µg/kg in the series on Rattus norvegicus [5] and 6.2 µg/kg in the series with Rattus norvegicus [6].
In [9], `Cl.N=C(N)N1C2CCC1CC(OC(=O)C(CO)c1ccccc1)C2` (centres undefined) gave a pKa of 11.6. Further, the results for the Kb in the series listed under Cavia porcellus [1] and in the series filed under Cavia porcellus [2] were 1.92 nM and 3.06 nM, respectively. The dissociation constant (Kd) in [3] is 7 nM; in series [7], 11 nM; in [8], 2.5 nM. The figures for the ED50 with Rattus norvegicus [4], in the series on Rattus norvegicus [5] and with Rattus norvegicus [6] were 9.8 µg/kg, more than 3000 µg/kg and 5.8 µg/kg, respectively.
Regarding `C[N+]1(C)[C@@H]2CC[C@H]1C[C@@H](OC(=O)C(CO)c1ccccc1)C2` (some centres undefined) [ATROPINE METHYLBROMIDE], the Kb in the series filed under Cavia porcellus [1] was found to be 0.71 nM; in the series listed under Cavia porcellus [2], 1.29 nM. The results for the Kd in [7] and in series [8] were 2.7 nM and 2.6 nM, respectively.
As to `CN1[C@@H]2CC[C@H]1C[C@@H](OC(=O)C(CO)c1ccccc1)C2` (some centres undefined) [ATROPINE], the Kb in the series filed under Cavia porcellus [1] came to 3.16 nM; in the series listed under Cavia porcellus [2] it was 0.66 nM. In addition, the results for the ED50 with Rattus norvegicus [4], with Rattus norvegicus [5] and in the series with Rattus norvegicus [6] were 4.5 µg/kg, 453 µg/kg and 8.6 µg/kg, respectively.
Turning to `CN1[C@@H]2C[C@@H](OC(=O)[C@H](CO)c3ccccc3)C[C@H]1[C@@H]1O[C@@H]12` [SCOPOLAMINE], the values for the Kb in the series filed under Cavia porcellus [1] and in the series listed under Cavia porcellus [2] were 0.4 nM and 0.17 nM, respectively. For the same molecule, the ED50 in the series on Rattus norvegicus [4] came out at 5.8 µg/kg; in the series with Rattus norvegicus [5], 11 µg/kg; in the series on Rattus norvegicus [6], 2.6 µg/kg.

These data come from ChEMBL document CHEMBL1124864, “Synthesis and biological evaluation of new antimuscarinic compounds with amidine basic centers. A useful bioisosteric replacement of classical cationic heads” (J Med Chem, 1990).
